Measurements from different studies.
Protocols differ between the studies behind these lines.
Target: 1-phosphatidylinositol 3-phosphate 5-kinase (PIKFYVE, Homo sapiens, UniProt Q9Y2I7)

FC(F)(F)Oc1cccc(-c2cnc3ccc(-c4ccncc4)nn23)c1  remaining binding (cell-free assay, competition with immobilised ligand; 5 µM): 2.4%
Cc1cnn2ncc(-c3ccnc(N(C)C)n3)c2c1  remaining binding (binding; 1 µM): 87%
CC(C)CC(=O)N1CCc2nc(-c3ccc(Br)cc3)nc(N(C)Cc3ccccc3)c2C1  remaining binding (cell-free assay, competition with immobilised ligand; 0.1 µM): 91%
C[C@H]1CCN(c2nccc(-c3cnn4ncccc34)n2)C1  remaining binding (binding; 1 µM): 100%
CSc1cccnc1N1CCN(Cc2nc3ccccc3[nH]2)CC1  remaining binding (cell-free assay, competition with immobilised ligand; 1 µM): 100%
c1cnn2ncc(-c3ccnc(N4CCC45COC5)n3)c2c1  remaining binding (binding; 1 µM): 92%
c1cncc(-c2cccc(Nc3nccc(NC4CCCCC4)n3)c2)c1  remaining binding (binding, competition with immobilised ligand; 10 µM): 29%
COc1cc(-c2cn(C3CCc4c(F)cccc4N(CC(F)(F)F)C3=O)nn2)ccc1-n1cnc(C)c1 (stereo not drawn)  remaining binding (cell-free assay, competition with immobilised ligand; 1 µM): 100%
O=C(c1ccc(Nc2ncc(Cl)c(-c3ccc(Cl)s3)n2)cc1)N1CCC(N2CCCC2)CC1  remaining binding (binding, competition with immobilised ligand; 1 µM): 32%
CNC(=O)[C@@H]1CC[C@@H](n2c(-c3ccc4cnccc4c3)nc3ccc(C(=O)NCc4cccc(C(N)=O)c4)cc32)C1  remaining binding (binding, competition with immobilised ligand; 1 µM): 14%
O=C(NCC1CCOCC1)c1n[nH]cc1NC(=O)c1c(F)cccc1F  remaining binding (binding, competition with immobilised ligand; 1 µM): 100%
O=C(c1ccc(Nc2ncc(Cl)c(-c3cc4ccccc4s3)n2)cc1)N1CCC(N2CCCC2)CC1  remaining binding (binding, competition with immobilised ligand; 1 µM): 72%
FC(F)(F)c1ccc2c(c1)nc(-c1cccnc1)n2C1CC1  remaining binding (cell-free assay, competition with immobilised ligand; 1 µM): 99%
N[C@@H]1CCN(c2nccc(-c3cnn4ncccc34)n2)C1  remaining binding (binding; 1 µM): 78%
CO[C@H]1CC[C@H](CNc2ccc(S(=O)(=O)NC(=O)c3ccc(N4CCN(CC5=C(c6ccc(Cl)cc6)CC(C)(C)CC5)CC4)cc3Oc3cnc4[nH]ccc4c3)cc2[N+](=O)[O-])CC1  remaining binding (cell-free assay, competition with immobilised ligand; 1 µM): 89%
O=C(NCCCN1CCOCC1)c1ccc(Nc2ncc(Cl)c(-c3ccc(Cl)s3)n2)cc1  remaining binding (binding, competition with immobilised ligand; 1 µM): 53%
CN([C@@H]1CCc2c(CC(=O)O)c3ccccc3n2C1)S(=O)(=O)c1ccc(F)cc1  remaining binding (cell-free assay, competition with immobilised ligand; 1 µM): 100%
CN(CCCC(F)(F)F)c1nccc(-c2cnn3ncccc23)n1  remaining binding (binding; 1 µM): 45%
